From ChEMBL document CHEMBL4325900, “Antibacterial activity evaluation of synthetic novel pleuromutilin derivatives in vitro and in experimental infection mice” (2019)
Converted amounts (≈) assume the structure as drawn.

Tests used:
Enterococcus faecalis = test: Antibacterial activity against Enterococcus faecalis after 24 hrs by NCCLS method; assay type: functional
Procedure, shortened: (§1)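 Broth microdilution in Mueller-Hinton broth. Stocks at 1280 µg/mL in aqueous 10-20% DMSO were diluted to 128 µg/mL, then serially 2-fold diluted giving final concentrations of 64 down to 0.125 µg/mL. Overnight MHB cultures were diluted to 10^6~10^7 CFU/mL, and 100 µL was added per well. Plates ran 24 h at 37°C. MIC was read from OD against an MHB blank, in triplicate.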

Staphylococcus aureus [1] = test: Antibacterial activity against methicillin-sensitive Staphylococcus aureus after 24 hrs by NCCLS method; assay type: functional; procedure, shortened: as §1
Pasteurella multocida = test: Antibacterial activity against Pasteurella multocida after 24 hrs by NCCLS method; assay type: functional; procedure, shortened: as §1
Enterococcus faecium = test: Antibacterial activity against Enterococcus faecium after 24 hrs by NCCLS method; assay type: functional; procedure, shortened: as §1
Escherichia coli [2] = test: Antibacterial activity against Escherichia coli ATCC 11775 after 24 hrs by NCCLS method; assay type: functional; conditions: DSM 30083 = JCM 1649 = ATCC 11775, 24 h; procedure, shortened: as §1
Escherichia coli [3] = test: Potency index, ratio of MIC for Valnemulin hydrochloride to MIC for test compound for antibacterial activity against Escherichia coli ATCC 11775 after 24 hrs by NCCLS method; assay type: functional, DSM 30083 = JCM 1649 = ATCC 11775
[4] = test system: Staphylococcus epidermidis; test: Antibacterial activity against methicillin-sensitive Staphylococcus epidermidis after 24 hrs by NCCLS method; assay type: functional
Procedure, shortened: (§2)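 Broth microdilution in Mueller-Hinton broth. Stocks at 1280 µg/mL in aqueous 10-20% DMSO, diluted to 128 µg/mL, then 2-fold serially to final 64 down to 0.125 µg/mL. Overnight MHB cultures diluted to 10^6~10^7 CFU/mL and added 1:1 to compound. Incubated 24 h at 37°C. MIC read from OD against MHB blank. Three parallels per concentration.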

[5] = test system: Staphylococcus epidermidis; test: Antibacterial activity against methicillin-resistant Staphylococcus epidermidis after 24 hrs by NCCLS method; assay type: functional; procedure, shortened: as §2
Staphylococcus aureus [6] = test: Antibacterial activity against methicillin-resistant Staphylococcus aureus after 24 hrs by NCCLS method; assay type: functional; procedure, shortened: as §2
Staphylococcus aureus [7] = test: Antibacterial activity against methicillin-resistant Staphylococcus aureus clinical isolates infected in ip dosed mouse assessed as reduction in bacterial infection administered 1 hr after infection and measured after 7 days; assay type: functional
Procedure, shortened: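 Kunming mice, half male and half female, 19-23 g, 10 per group. Infected i.p. with 0.5 mL clinical MRSA isolate suspension (~10^7 CFU/mL). Single i.p. dose 1 h post-infection, five dose levels between 7.0 and 50.0 mg/kg depending on compound. Vehicle was DMSO:Tween-80:water 1:1:8, or water for valnemulin. ED50 by Probit analysis from survival after 7 days; 95% confidence ranges.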

Staphylococcus aureus [8] = test: Antibacterial activity against methicillin-resistant Staphylococcus aureus infected in Kunming mouse assessed as mouse survival at 40 mg/kg, ig qd treated for 3 consecutive days and measured at day 5 relative to control; assay type: functional; conditions: po, 120 h
Procedure, shortened: (§3)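 Female Kunming mice, 22±2 g, made neutropenic with cyclophosphamide i.p., 150 mg/kg 4 days and 100 mg/kg 1 day before infection. Infected i.p. with 0.5 mL suspension of clinical MRSA isolate. Intragastric dosing at 20 or 40 mg/kg/d, starting 1 h post-infection, once daily for 3 consecutive days. Survival monitored.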

Staphylococcus aureus [9] = test: Bactericidal activity against exponential phase of methicillin-resistant Staphylococcus aureus assessed as time required for complete bacterial killing at 4 times MIC by time kill kinetics assay; assay type: functional
Procedure, shortened: (§4)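 Exponential-phase S. aureus (4 h at 37°C, 120 rpm) diluted to ~2×10^7 CFU/mL in MHB and mixed 1:1 with MHB containing twice the desired compound concentration. Shaken at 37°C, 120 rpm. Samples at 1, 2, 3 and 4 h washed with PBS, diluted, spot-plated on MH agar, counted after ~18 h at 37°C as log10 CFU/mL. Triplicate, mean±s.d.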

Staphylococcus aureus [10] = test: Bactericidal activity against exponential phase of methicillin-resistant Staphylococcus aureus after 1 to 4 hrs by time kill kinetics assay; assay type: functional, organism-based; procedure, shortened: as §4
Staphylococcus aureus [11] = test: Antibacterial activity against methicillin-resistant Staphylococcus aureus infected in Kunming mouse assessed as mouse survival at 40 mg/kg, ig qd treated for 3 consecutive days and measured at day 6 relative to control; assay type: functional; conditions: po, 144 h; procedure, shortened: as §3
Staphylococcus aureus [12] = test: Antibacterial activity against methicillin-resistant Staphylococcus aureus infected in Kunming mouse assessed as mouse survival at 40 mg/kg, ig qd treated for 3 consecutive days and measured during compound treatment relative to control; assay type: functional; conditions: po; procedure, shortened: as §3
Staphylococcus aureus [13] = test: Antibacterial activity against methicillin-resistant Staphylococcus aureus infected in Kunming mouse assessed as mouse survival at 20 mg/kg, ig qd treated for 3 consecutive days and measured up to 10 days relative to control; assay type: functional; conditions: po, 240 h; procedure, shortened: as §3
Staphylococcus aureus [14] = test: Bactericidal activity against exponential phase of methicillin-resistant Staphylococcus aureus assessed as time required for complete bacterial killing at 8 times MIC by time kill kinetics assay; assay type: functional; procedure, shortened: as §4

## C=C[C@]1(C)C[C@@H](OC(=O)CSc2nc(NC(=O)CN(CC)CC)c3cc[nH]c3n2)[C@]2(C)[C@H](C)CC[C@]3(CCC(=O)[C@H]32)[C@@H](C)[C@@H]1O
Enterococcus faecalis
  MIC: 32 µg/mL (≈ 50 µM)
Staphylococcus aureus [1]
  MIC: 0.0625 µg/mL (≈ 0.0977 µM)
Pasteurella multocida
  MIC: 64 µg/mL (≈ 100 µM)
Enterococcus faecium
  MIC: 0.125 µg/mL (≈ 0.195 µM)
Escherichia coli [2]
  MIC: 16 µg/mL (≈ 25 µM)
Escherichia coli [3]
  Ratio: 2
[4]
  MIC: 0.0625 µg/mL (≈ 0.0977 µM)
[5]
  MIC: 0.125 µg/mL (≈ 0.195 µM)
Staphylococcus aureus [6]
  MIC: 0.0625 µg/mL (≈ 0.0977 µM)
Staphylococcus aureus [7]
  ED50: 27.7 mg/kg

## C=C[C@]1(C)C[C@@H](OC(=O)CSc2nc(NC(=O)CN3CCC(N(C)C)CC3)c3cc[nH]c3n2)[C@]2(C)[C@H](C)CC[C@]3(CCC(=O)[C@H]32)[C@@H](C)[C@@H]1O
Enterococcus faecalis
  MIC: 64 µg/mL (≈ 92.1 µM)
Staphylococcus aureus [1]
  MIC: 0.5 µg/mL (≈ 0.719 µM)
Pasteurella multocida
  MIC: 64 µg/mL (≈ 92.1 µM)
Enterococcus faecium
  MIC: 1 µg/mL (≈ 1.44 µM)
Escherichia coli [2]
  MIC: > 64 µg/mL
[4]
  MIC: 0.5 µg/mL (≈ 0.719 µM)
[5]
  MIC: 0.5 µg/mL (≈ 0.719 µM)
Staphylococcus aureus [6]
  MIC: 1 µg/mL (≈ 1.44 µM)

## C=C[C@]1(C)C[C@@H](OC(=O)CSc2nc(NC(=O)CNC3CC3)c3cc[nH]c3n2)[C@]2(C)[C@H](C)CC[C@]3(CCC(=O)[C@H]32)[C@@H](C)[C@@H]1O
Enterococcus faecalis
  MIC: 64 µg/mL (≈ 103 µM)
Staphylococcus aureus [1]
  MIC: 0.125 µg/mL (≈ 0.2 µM)
Pasteurella multocida
  MIC: 32 µg/mL (≈ 51.3 µM)
Enterococcus faecium
  MIC: 0.25 µg/mL (≈ 0.401 µM)
Escherichia coli [2]
  MIC: > 64 µg/mL
[4]
  MIC: 0.125 µg/mL (≈ 0.2 µM)
[5]
  MIC: 0.25 µg/mL (≈ 0.401 µM)
Staphylococcus aureus [6]
  MIC: 0.25 µg/mL (≈ 0.401 µM)

## C=C[C@]1(C)C[C@@H](OC(=O)CSc2nc(NC(=O)CN3CCCC3)c3cc[nH]c3n2)[C@]2(C)[C@H](C)CC[C@]3(CCC(=O)[C@H]32)[C@@H](C)[C@@H]1O
Enterococcus faecalis
  MIC: 64 µg/mL (≈ 100 µM)
Staphylococcus aureus [1]
  MIC: 0.0625 µg/mL (≈ 0.098 µM)
Pasteurella multocida
  MIC: 16 µg/mL (≈ 25.1 µM)
Enterococcus faecium
  MIC: 0.0625 µg/mL (≈ 0.098 µM)
Staphylococcus aureus [8]
  survival at 40 mg/kg: 70%
Escherichia coli [2]
  MIC: 32 µg/mL (≈ 50.2 µM)
Staphylococcus aureus [9]
  Time: 4 h
Staphylococcus aureus [10]
  Activity: Dose-dependent effect
[4]
  MIC: 0.0625 µg/mL (≈ 0.098 µM)
[5]
  MIC: 0.0625 µg/mL (≈ 0.098 µM)
Staphylococcus aureus [6]
  MIC: 0.0625 µg/mL (≈ 0.098 µM)
Staphylococcus aureus [11]
  survival at 40 mg/kg: 80%
Staphylococcus aureus [12]
  survival at 40 mg/kg: > 90%
Staphylococcus aureus [13]
  survival at 20 mg/kg: 30%
Staphylococcus aureus [14]
  Time: 2 h
Staphylococcus aureus [7]
  ED50: 16 mg/kg

## C=C[C@]1(C)C[C@@H](OC(=O)CSc2nc(NC(=O)CNC3CCCCC3)c3cc[nH]c3n2)[C@]2(C)[C@H](C)CC[C@]3(CCC(=O)[C@H]32)[C@@H](C)[C@@H]1O
Enterococcus faecalis
  MIC: 64 µg/mL (≈ 96.1 µM)
Staphylococcus aureus [1]
  MIC: 0.5 µg/mL (≈ 0.751 µM)
Pasteurella multocida
  MIC: 64 µg/mL (≈ 96.1 µM)
Enterococcus faecium
  MIC: 0.5 µg/mL (≈ 0.751 µM)
Escherichia coli [2]
  MIC: > 64 µg/mL
[4]
  MIC: 0.5 µg/mL (≈ 0.751 µM)
[5]
  MIC: 0.5 µg/mL (≈ 0.751 µM)
Staphylococcus aureus [6]
  MIC: 1 µg/mL (≈ 1.5 µM)

## C=C[C@]1(C)C[C@@H](OC(=O)CSc2nc(NC(=O)CN3CCN(c4ccccn4)CC3)c3cc[nH]c3n2)[C@]2(C)[C@H](C)CC[C@]3(CCC(=O)[C@H]32)[C@@H](C)[C@@H]1O
Enterococcus faecalis
  MIC: 64 µg/mL (≈ 87.7 µM)
Staphylococcus aureus [1]
  MIC: 1 µg/mL (≈ 1.37 µM)
Pasteurella multocida
  MIC: > 64 µg/mL
Enterococcus faecium
  MIC: 0.25 µg/mL (≈ 0.342 µM)
Escherichia coli [2]
  MIC: > 64 µg/mL
[4]
  MIC: 0.5 µg/mL (≈ 0.685 µM)
[5]
  MIC: 0.5 µg/mL (≈ 0.685 µM)
Staphylococcus aureus [6]
  MIC: 0.5 µg/mL (≈ 0.685 µM)

## C=C[C@]1(C)C[C@@H](OC(=O)CSc2nc(NC(=O)CN3CCOCC3)c3cc[nH]c3n2)[C@]2(C)[C@H](C)CC[C@]3(CCC(=O)[C@H]32)[C@@H](C)[C@@H]1O
Enterococcus faecalis
  MIC: 64 µg/mL (≈ 97.9 µM)
Staphylococcus aureus [1]
  MIC: 0.125 µg/mL (≈ 0.191 µM)
Pasteurella multocida
  MIC: 32 µg/mL (≈ 48.9 µM)
Enterococcus faecium
  MIC: 0.25 µg/mL (≈ 0.382 µM)
Escherichia coli [2]
  MIC: 64 µg/mL (≈ 97.9 µM)
[4]
  MIC: 0.25 µg/mL (≈ 0.382 µM)
[5]
  MIC: 0.25 µg/mL (≈ 0.382 µM)
Staphylococcus aureus [6]
  MIC: 0.25 µg/mL (≈ 0.382 µM)

## C=C[C@]1(C)C[C@@H](OC(=O)CSc2nc(NC(=O)CN3CCC(c4ccccc4)CC3)c3cc[nH]c3n2)[C@]2(C)[C@H](C)CC[C@]3(CCC(=O)[C@H]32)[C@@H](C)[C@@H]1O
Staphylococcus aureus [1]
  MIC: 0.25 µg/mL (≈ 0.343 µM)
[4]
  MIC: 0.25 µg/mL (≈ 0.343 µM)
[5]
  MIC: 0.25 µg/mL (≈ 0.343 µM)
Staphylococcus aureus [6]
  MIC: 0.25 µg/mL (≈ 0.343 µM)

## C=C[C@]1(C)C[C@@H](OC(=O)CSc2nc(NC(=O)CN3CCC(O)CC3)c3cc[nH]c3n2)[C@]2(C)[C@H](C)CC[C@]3(CCC(=O)[C@H]32)[C@@H](C)[C@@H]1O
[4]
  MIC: 1 µg/mL (≈ 1.5 µM)
[5]
  MIC: 1 µg/mL (≈ 1.5 µM)
Staphylococcus aureus [6]
  MIC: 2 µg/mL (≈ 2.99 µM)
